Calls of active or inactive are those of the source.
Key:
[1] = target: T1, Adrenergic receptor alpha-2 (Homo sapiens) (UniProt P08913+P18825+P18089); conditions: Cavia porcellus
[2] = target: T1, Adrenergic receptor alpha-2 (Homo sapiens); conditions: Cavia porcellus; remark: listed apart in the source
[3] = target: T2, Beta-1 adrenergic receptor (Cavia porcellus, UniProt B0FL73); assay: The compound was tested for beta-adrenergic activity against Beta-1 adrenergic receptor from guinea pig left atria; conditions: read-out: pA2 (converted)
Outline: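 Electrically paced isolated left atria (inotropy) from guinea pigs of 300-500 g, 2.5 Hz, 5 ms pulses at 50% above threshold. Phentolamine 3.15 × 10^-4 mmol/L in bath. Cumulative isoprenaline curves with ascorbic acid 1.13 × 10^-6 mol/L, before and after 30 min antagonist preincubation. Reported as pA2 or pD'2.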

[4] = target: T3, Alpha-1A adrenergic receptor (Rattus norvegicus, UniProt P43140); assay: The compound was tested for alpha-adrenergic activity against Alpha-1 adrenergic receptor from rat aorta.; conditions: read-out: pA2 (converted)
T3 sequence (P43140 whole entry): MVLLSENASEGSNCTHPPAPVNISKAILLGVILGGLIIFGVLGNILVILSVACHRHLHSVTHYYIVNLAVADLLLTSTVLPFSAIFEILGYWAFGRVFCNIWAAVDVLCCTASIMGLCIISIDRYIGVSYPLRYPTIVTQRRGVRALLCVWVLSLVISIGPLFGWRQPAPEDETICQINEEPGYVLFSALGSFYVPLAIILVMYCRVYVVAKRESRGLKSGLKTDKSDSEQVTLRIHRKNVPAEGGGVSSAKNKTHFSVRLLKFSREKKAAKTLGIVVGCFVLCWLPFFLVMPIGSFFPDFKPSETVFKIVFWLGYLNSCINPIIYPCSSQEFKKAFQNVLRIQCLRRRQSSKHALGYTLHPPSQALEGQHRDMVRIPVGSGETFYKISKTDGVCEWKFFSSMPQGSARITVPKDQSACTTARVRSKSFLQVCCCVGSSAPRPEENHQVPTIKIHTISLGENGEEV
Outline: (§1)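 Isolated rat aorta strips at 2 g resting tension, stabilized about 1 h. Beta-receptors blocked with propranolol 10^-6 mol/L for 30 min. ED50 by Ariens–Van Rossum. Intrinsic activity = maximum response relative to norepinephrine. Antagonism as pA2 (Schild) or, if non-competitive, pD'2.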

[5] = target: Beta-2 adrenergic receptor (Cavia porcellus, UniProt Q8K4Z4); assay: The compound was tested for beta-adrenergic activity against Beta-2 adrenergic receptor from guinea pig trachea.
[6] = target: T4, Alpha-1A adrenergic receptor (Rattus norvegicus) (UniProt P43140); assay: Intrinsic activity expressed as ratio of maximum responses to the compound to the maximum response to norepinephrine; IN-Inactive up to a concentration of 1*10e-4 M; type: functional
T4 sequence (whole entry): T3 sequence (P43140 whole entry)
Outline: as §1, with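 “min. Cumulative norepinephrine curve (10^-10 to 10^-7 mol/L) with ascorbic acid 1.13 × 10^-6 mol/L present.” for “min.”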

[7] = target: T2, Beta-1 adrenergic receptor; assay: The compound was tested for beta-adrenergic activity against Beta-1 adrenergic receptor from guinea pig right atria; conditions: read-out: pA2 (converted)
Outline: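 Spontaneously beating isolated right atria (chronotropy) from guinea pigs of 300-500 g. Phentolamine 3.15 × 10^-4 mmol/L in bath. Isoprenaline cumulative curves with ascorbic acid 1.13 × 10^-6 mol/L, before and after 30 min antagonist preincubation. Reported as pA2 or pD'2.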

[8] = target: T4, Alpha-1A adrenergic receptor (Rattus norvegicus)
[9] = target: Beta-2 adrenergic receptor (Cavia porcellus) (UniProt Q8K4Z4)
[10] = target: T5, Adrenergic receptor alpha-2 (Homo sapiens, UniProt P08913+P18825+P18089); assay: The compound was tested for alpha-adrenergic activity against alpha-2 adrenergic receptor from guinea pig vas deferens.; set-up: species or system Cavia porcellus; conditions: target entry is the homologue from another species
T5 sequence (P08913 whole entry): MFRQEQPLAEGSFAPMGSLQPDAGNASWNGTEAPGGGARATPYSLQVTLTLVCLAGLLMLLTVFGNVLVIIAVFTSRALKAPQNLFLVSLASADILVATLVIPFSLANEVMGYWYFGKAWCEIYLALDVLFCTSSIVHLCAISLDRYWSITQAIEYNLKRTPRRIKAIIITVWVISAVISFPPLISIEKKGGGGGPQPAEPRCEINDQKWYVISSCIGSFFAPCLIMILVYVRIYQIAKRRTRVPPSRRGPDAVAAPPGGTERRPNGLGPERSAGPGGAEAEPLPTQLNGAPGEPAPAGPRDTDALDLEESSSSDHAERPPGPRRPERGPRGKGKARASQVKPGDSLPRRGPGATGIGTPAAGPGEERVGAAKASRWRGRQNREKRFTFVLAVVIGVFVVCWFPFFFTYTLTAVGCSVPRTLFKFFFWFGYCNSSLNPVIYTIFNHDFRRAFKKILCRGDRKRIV
T5 sequence (P18825 whole entry): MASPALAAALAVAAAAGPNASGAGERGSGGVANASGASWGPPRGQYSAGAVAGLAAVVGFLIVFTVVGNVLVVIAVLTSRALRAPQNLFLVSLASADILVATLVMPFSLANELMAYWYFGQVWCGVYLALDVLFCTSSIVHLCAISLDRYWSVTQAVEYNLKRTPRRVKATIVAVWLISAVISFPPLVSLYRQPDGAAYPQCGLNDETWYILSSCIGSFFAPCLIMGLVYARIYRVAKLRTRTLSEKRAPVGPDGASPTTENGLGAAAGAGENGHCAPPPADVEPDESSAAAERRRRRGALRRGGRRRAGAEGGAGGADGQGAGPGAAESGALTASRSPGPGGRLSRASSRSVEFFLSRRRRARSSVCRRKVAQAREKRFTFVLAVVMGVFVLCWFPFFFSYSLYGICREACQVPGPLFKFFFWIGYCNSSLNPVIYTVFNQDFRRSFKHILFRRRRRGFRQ
T5 sequence (P18089 whole entry): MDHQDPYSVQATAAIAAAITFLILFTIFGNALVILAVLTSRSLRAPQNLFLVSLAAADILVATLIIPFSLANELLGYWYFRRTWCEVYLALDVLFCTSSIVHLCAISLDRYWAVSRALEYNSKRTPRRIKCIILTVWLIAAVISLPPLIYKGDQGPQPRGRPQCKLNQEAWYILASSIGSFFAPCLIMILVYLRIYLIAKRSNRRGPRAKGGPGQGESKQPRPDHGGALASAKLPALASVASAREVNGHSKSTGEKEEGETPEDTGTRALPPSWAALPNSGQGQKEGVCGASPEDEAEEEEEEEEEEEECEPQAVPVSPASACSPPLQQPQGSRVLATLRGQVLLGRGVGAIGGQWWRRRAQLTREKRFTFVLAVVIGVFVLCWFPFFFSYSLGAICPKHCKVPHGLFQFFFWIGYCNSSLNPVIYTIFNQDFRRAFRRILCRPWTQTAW

[11] = target: T1, Adrenergic receptor alpha-2 (Homo sapiens); conditions: Cavia porcellus; remark: listed apart in the source
[12] = target: T4, Alpha-1A adrenergic receptor (Rattus norvegicus); remark: listed apart in the source
[13] = target: T4, Alpha-1A adrenergic receptor (Rattus norvegicus); remark: listed apart in the source
[14] = target: T4, Alpha-1A adrenergic receptor (Rattus norvegicus); assay: Intrinsic activity expressed as ratio of maximum responses to the compound to the maximum response to norepinephrine; IN-Inactive up to a concentration of 1*10e-5 M; type: functional
Outline: as §1, with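 “min. Cumulative norepinephrine curve (10^-10 to 10^-7 mol/L) with ascorbic acid 1.13 × 10^-6 mol/L present.” for “min.”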

[15] = target: T4, Alpha-1A adrenergic receptor (Rattus norvegicus); remark: listed apart in the source
[16] = target: T4, Alpha-1A adrenergic receptor (Rattus norvegicus); assay: The compound was tested for alpha-adrenergic activity against Alpha-1 adrenergic receptor from rat aorta;IN- Inactive up to a concentration of 1*10e-3 M
Outline: as §1, with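 “min. Cumulative norepinephrine curve (10^-10 to 10^-7 mol/L) with ascorbic acid 1.13 × 10^-6 mol/L present.” for “min.”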

[17] = target: T1, Adrenergic receptor alpha-2 (Homo sapiens); assay: The compound was tested for alpha-adrenergic activity against alpha-2 adrenergic receptor from guinea pig vas up to a concentration of 1*10e-3 M; conditions: Cavia porcellus; target entry is the homologue from another species
[18] = target: T4, Alpha-1A adrenergic receptor (Rattus norvegicus); assay: Intrinsic activity expressed as ratio of maximum responses to the compound to the maximum response to norepinephrine; IN-Inactive up to a concentration of 1*10e-3 M; type: functional
Outline: as §1, with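 “min. Cumulative norepinephrine curve (10^-10 to 10^-7 mol/L) with ascorbic acid 1.13 × 10^-6 mol/L present.” for “min.”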

Sequence of Beta-2 adrenergic receptor (Q8K4Z4 whole entry): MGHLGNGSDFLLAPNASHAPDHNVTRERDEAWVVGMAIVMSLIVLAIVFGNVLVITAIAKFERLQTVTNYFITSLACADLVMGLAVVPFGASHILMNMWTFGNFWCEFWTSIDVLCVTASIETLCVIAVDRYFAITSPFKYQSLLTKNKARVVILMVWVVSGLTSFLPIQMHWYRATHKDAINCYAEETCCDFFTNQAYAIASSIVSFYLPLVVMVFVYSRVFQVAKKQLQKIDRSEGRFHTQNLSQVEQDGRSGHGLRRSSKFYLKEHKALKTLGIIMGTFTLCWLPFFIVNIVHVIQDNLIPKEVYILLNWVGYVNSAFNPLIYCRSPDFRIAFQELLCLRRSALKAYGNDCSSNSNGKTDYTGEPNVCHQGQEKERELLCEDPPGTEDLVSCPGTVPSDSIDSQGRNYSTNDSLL
T2 sequence (B0FL73 whole entry): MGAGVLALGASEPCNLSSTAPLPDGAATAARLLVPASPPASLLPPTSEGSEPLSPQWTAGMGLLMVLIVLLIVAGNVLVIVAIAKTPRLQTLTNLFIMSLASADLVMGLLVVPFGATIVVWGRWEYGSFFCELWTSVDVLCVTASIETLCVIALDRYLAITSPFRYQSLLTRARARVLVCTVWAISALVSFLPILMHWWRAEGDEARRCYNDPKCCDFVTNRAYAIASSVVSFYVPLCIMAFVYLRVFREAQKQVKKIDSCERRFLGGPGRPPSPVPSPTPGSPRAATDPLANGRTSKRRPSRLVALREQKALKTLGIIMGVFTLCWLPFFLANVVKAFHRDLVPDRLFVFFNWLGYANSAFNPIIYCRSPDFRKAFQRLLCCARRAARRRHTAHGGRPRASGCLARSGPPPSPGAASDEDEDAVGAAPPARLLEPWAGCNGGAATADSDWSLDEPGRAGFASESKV
Sequence of Beta-2 adrenergic receptor (Cavia porcellus) (Q8K4Z4 whole entry, looked up): as the sequence (Q8K4Z4 whole entry) above

| pD2 [2] | Kb [3] | Kb [4] | Kb [5] | Kb [7] | Structure (SMILES) | further results |
| --- | --- | --- | --- | --- | --- | --- |
| 3.93 | 1.45 µM | 3.98 µM | 15.8 µM | 1.48 µM | C/C(=N\OCC(O)CNC(C)(C)C)c1cc(Cl)c(OC(C)C2=NCCN2)c(Cl)c1 (stereo unspecified) | pA2 [1]: inactive; Intrinsic activity [6]: inactive; pD2 [8]: inactive |
| 3.52 | > 100 µM | > 63.1 µM |  | 50.1 µM | CC(C)(C)NCC(O)COc1cc(Cl)c(NC2=NCCN2)c(Cl)c1 (stereo unspecified) | pA2 [9]: inactive; Intrinsic activity [6]: inactive; pA2 [10]: 5.12; pD2 [8]: inactive |
| 6.4 | > 10 µM |  |  | 1.02 µM | CC(C)(C)NCC(O)COCC1CN=C(Nc2c(Cl)cccc2Cl)N1 (stereo unspecified) | pA2 [9]: inactive; pA2 [11]: inactive; pA2 [12]: inactive; pD2 [13]: inactive; Intrinsic activity [14]: inactive |
|  |  |  |  |  | Clc1cccc(Cl)c1NC1=NCCN1 | pD2 [15]: 7.84 |
|  | 50.1 µM | 7.94 µM | 79.4 µM | 50.1 µM | C/C(=N\OCC(O)CNC(C)(C)C)c1cc(Cl)c(NC2=NCCN2)c(Cl)c1 (single isomer, unassigned; (+)) [listing 1 of 2 here] |  |
| 5.1 |  |  |  |  | C/C(=N\OCC(O)CNC(C)(C)C)c1cc(Cl)c(NC2=NCCN2)c(Cl)c1 (single isomer, unassigned; (+)) [listing 2 of 2 here] | pD2 [16]: inactive; pA2 [17]: inactive; Intrinsic activity [18]: inactive |
|  | 39.8 µM | 4.07 µM | 100 µM | 39.8 µM | C/C(=N\OCC(O)CNC(C)(C)C)c1cc(Cl)c(NC2=NCCN2)c(Cl)c1 (stereo in doubt; 3) [listing 1 of 2 here] |  |
| 4.63 |  |  |  |  | C/C(=N\OCC(O)CNC(C)(C)C)c1cc(Cl)c(NC2=NCCN2)c(Cl)c1 (stereo in doubt; 3) [listing 2 of 2 here] | pD2 [16]: inactive; pA2 [17]: inactive; Intrinsic activity [18]: inactive |
|  | 25.1 µM | 12.6 µM | 100 µM | 50.1 µM | C/C(=N\OCC(O)CNC(C)(C)C)c1cc(Cl)c(NC2=NCCN2)c(Cl)c1 (stereo in doubt; (-)-3) [listing 1 of 2 here] |  |
| 4.9 |  |  |  |  | C/C(=N\OCC(O)CNC(C)(C)C)c1cc(Cl)c(NC2=NCCN2)c(Cl)c1 (stereo in doubt; (-)-3) [listing 2 of 2 here] | pD2 [16]: inactive; pA2 [17]: inactive; Intrinsic activity [18]: inactive |
|  | 63.1 µM |  |  | 39.8 µM | Clc1cccc(Cl)c1N=C1NCCN1 [CLONIDINE] |  |
